From ChEMBL document CHEMBL1144418, “Structure-activity relationships of fluorinated lysophosphatidic acid analogues” (J Med Chem, 2005)

Molecular target: T1, Lysophosphatidic acid receptor 3 (Homo sapiens, UniProt Q9UBY5)
T1 sequence (Q9UBY5 whole entry): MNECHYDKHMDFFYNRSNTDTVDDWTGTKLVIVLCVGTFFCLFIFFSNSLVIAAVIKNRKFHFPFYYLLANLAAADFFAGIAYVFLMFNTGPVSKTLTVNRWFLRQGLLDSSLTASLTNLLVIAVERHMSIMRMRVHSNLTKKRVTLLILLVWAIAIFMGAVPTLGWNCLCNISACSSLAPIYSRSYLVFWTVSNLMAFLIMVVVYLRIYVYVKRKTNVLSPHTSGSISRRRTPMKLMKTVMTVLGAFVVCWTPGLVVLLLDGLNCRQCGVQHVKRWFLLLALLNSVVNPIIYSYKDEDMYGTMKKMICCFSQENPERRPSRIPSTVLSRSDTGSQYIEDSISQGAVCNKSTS
Experiment: Agonistic activity as increased intracellular calcium level by human LPA3 receptor expressed in Sf9 cells
Format: functional
In short: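 Sf9 insect cells infected with baculovirus encoding human LPA3, harvested 48 h post-infection, washed in MES-buffered saline (pH 6.2, 0.1% fatty acid-free BSA, 10 mM CaCl2), loaded with Fura-2 AM 45 min, resuspended at 10^6 cells/mL; ligand-evoked fluorescence at 27 °C in quartz cuvettes, excitation 340/380 nm, emission 500 nm, recorded before and after ligand addition; EC50 from concentration-response.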

Row | EC50 [nM] | Structure (SMILES)
1 | 20 | CCCCCCCC/C=C/CCCCCCCC(=O)OC[C@H](CC(F)P(=O)(O)O)OC (stereo partly drawn)
2 | > 10000 | CCCCCCCCCCCCCCCC(=O)OC[C@H](O)CC(F)P(=O)(O)O (stereo partly drawn)
3 | > 10000 | CCCCCCCC/C=C/CCCCCCCC(=O)O[C@H](COP(=O)(O)O)CC(F)F
4 | 0.5 | CCCCCCCC/C=C/CCCCCCCC(=O)OC[C@@H](O)CC(F)P(=O)(O)O (stereo partly drawn)
5 | 20 | CCCCCCCCCCCCCCCC(=O)OC[C@@H](O)CC(F)P(=O)(O)O (stereo partly drawn)
6 | ~10000 | CCCCCCCCCCCCCCCC(=O)O[C@H](COC)CC(F)P(=O)(O)O (stereo partly drawn)
7 | > 10000 | CCCCCCCCCCCCCCCC(=O)OC[C@@H](F)COP(=O)(O)O
8 | > 10000 | CCCCCCCCCCCCCCCC(=O)OC[C@H](F)COP(=O)(O)O
9 | > 10000 | CCCCCCCC/C=C/CCCCCCCC(=O)O[C@H](COP(=O)(O)O)C(F)F
10 | > 10000 | CCCCCCCC/C=C/CCCCCCCC(=O)OC[C@@H](F)COP(=O)(O)O
11 | > 10000 | CCCCCCCCCCCCCCCC(=O)OC[C@H](CC(F)P(=O)(O)O)OC (stereo partly drawn)
12 | > 10000 | CCCCCCCCCCCCCCCC(=O)O[C@H](COP(=O)(O)O)CC(F)F
13 | > 10000 | CCCCCCCCCCCCCCCC(=O)O[C@H](COP(=O)(O)O)C(F)F
14 | ~1000 | CCCCCCCC/C=C/CCCCCCCC(=O)OC[C@H](O)CC(F)(F)P(=O)(O)O
15 | 500 | CCCCCCCC/C=C/CCCCCCCC(=O)OC[C@H](O)CC(F)P(=O)(O)O (stereo partly drawn)
16 | ~1000 | CCCCCCCC/C=C/CCCCCCCC(=O)OC[C@H](F)COP(=O)(O)O
17 | 500 | CCCCCCCC/C=C/CCCCCCCC(=O)OC[C@@H](O)CC(F)(F)P(=O)(O)O
18 | 5 | CCCCCCCC/C=C/CCCCCCCC(=O)O[C@H](COC)CC(F)P(=O)(O)O (stereo partly drawn)
19 | ~3000 | CCCCCCCCCCCCCCCC(=O)OC(CF)COP(=O)(O)O (single isomer, unassigned)
20 | ~10 | CCCCCCCC/C=C/CCCCCCCC(=O)OC(CF)COP(=O)(O)O (single isomer, unassigned; form 1)
21 | ~200 | CCCCCCCC/C=C/CCCCCCCC(=O)OC(CF)COP(=O)(O)O (single isomer, unassigned; form 2)
22 | > 10000 | CCCCCCCCCCCCCCCC(=O)OCC(O)COP(=O)(O)O (stereo not drawn) [PALMITOYL]

Row | Structure (SMILES) | EC50 [nM]
23 | CCCCCCCC/C=C/CCCCCCCC(=O)O[C@H](COC)COP(O)(O)=S | ~5000
